Measured values reported in ChEMBL document CHEMBL3352268, “Structures and bioactivities of dihydrochalcones from Metrodorea stipularis” (J Nat Prod, 2014).
pEC50, pIC50: −log10 of the molar value.

What was measured:
[1] = target: Procathepsin L (Homo sapiens, UniProt P07711); test: Inhibition of cathepsin L (unknown origin) using fluorometric Z-Phe-Arg-AMC as substrate by spectrofluorimetry
In short: (§1)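 Enzyme activated 5 min with DTT in acetate buffer pH 5.5 at 37 °C, then incubated 5 min with sample. Z-Phe-Arg-AMC at 185 μM (catB) or 10 μM (catL), with stirring; fluorescence ex 355/em 460 nm. Controls: no inhibitor, and E-64. Run in triplicate. IC50 from rates at ≥7 inhibitor concentrations by nonlinear regression.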

[2] = target: Cruzipain (Trypanosoma cruzi, UniProt P25779); test: Inhibition of Trypanosoma cruzi cruzain using Z-Phe-Arg-AMC as substrate by spectrofluorimetry
In short: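 Substrate Z-Phe-Arg-AMC; activity tracked 5 min with stirring in phosphate buffer pH 6.3 with DTT at 37 °C, in cuvettes (ex 380/em 460 nm). Controls: no inhibitor, and E-64. Run in triplicate. IC50 from rates at five inhibitor concentrations by nonlinear regression.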

[3] = test system: Plasmodium falciparum; test: Antimalarial activity against Plasmodium falciparum W2 after 72 hrs by SYBR Green-based parasite proliferation assay; format: functional, organism-based; conditions: W2, 72 h
In short: (§2)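 Parasites grown in human O+ erythrocytes in RPMI 1640 with hypoxanthine, HEPES, Albumax and 5% human serum, under 3% CO2/1% O2/96% N2 at 37 °C. Cultures were exposed to serial dilutions of compound for 72 h. Parasite DNA growth was read by SYBR Green fluorescence. EC50 was derived from quadruplicate runs, with bromophycolide A as positive control.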

[4] = test system: Plasmodium falciparum; test: Antimalarial activity against Plasmodium falciparum Dd2 after 72 hrs by SYBR Green-based parasite proliferation assay; format: functional; conditions: Dd2, 72 h; in short: as §2
[5] = test system: Plasmodium falciparum; test: Antimalarial activity against Plasmodium falciparum 3D7 after 72 hrs by SYBR Green-based parasite proliferation assay; format: functional, organism-based; conditions: 3D7, 72 h; in short: as §2
[6] = target: Cathepsin B (Homo sapiens, UniProt P07858); test: Inhibition of cathepsin B (unknown origin) using fluorometric Z-Phe-Arg-AMC as substrate by spectrofluorimetry; in short: as §1

Procathepsin L, sequence (P07711 whole entry): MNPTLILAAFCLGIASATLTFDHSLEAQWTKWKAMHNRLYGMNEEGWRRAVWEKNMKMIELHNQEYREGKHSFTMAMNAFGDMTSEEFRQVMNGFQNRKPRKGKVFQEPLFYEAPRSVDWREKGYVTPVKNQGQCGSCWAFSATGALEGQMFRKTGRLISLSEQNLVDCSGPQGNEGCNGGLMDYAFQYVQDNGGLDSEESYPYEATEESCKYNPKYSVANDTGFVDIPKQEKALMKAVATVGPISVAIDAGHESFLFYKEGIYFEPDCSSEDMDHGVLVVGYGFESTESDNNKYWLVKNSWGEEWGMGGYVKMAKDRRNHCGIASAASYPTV
Cruzipain, sequence (P25779 whole entry): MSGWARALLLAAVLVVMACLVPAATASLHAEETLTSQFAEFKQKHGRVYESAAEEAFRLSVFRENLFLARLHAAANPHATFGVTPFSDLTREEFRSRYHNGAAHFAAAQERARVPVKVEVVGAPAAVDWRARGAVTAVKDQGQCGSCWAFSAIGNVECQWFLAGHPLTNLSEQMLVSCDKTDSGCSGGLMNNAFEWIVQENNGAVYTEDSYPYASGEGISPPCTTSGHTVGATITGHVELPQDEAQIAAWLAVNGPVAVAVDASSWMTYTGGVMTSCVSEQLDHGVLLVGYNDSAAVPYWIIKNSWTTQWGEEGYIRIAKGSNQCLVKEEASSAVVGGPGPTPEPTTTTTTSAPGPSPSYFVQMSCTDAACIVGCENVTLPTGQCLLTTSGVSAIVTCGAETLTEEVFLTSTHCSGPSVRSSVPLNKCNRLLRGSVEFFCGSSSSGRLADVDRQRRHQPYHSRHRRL

Row | SMILES | pIC50 [1] | pIC50 [2] | pIC50 [6] | pEC50 [3] | pEC50 [4] | pEC50 [5]
1 | CC1(C)CCc2c(cc(O)c(C(=O)CCc3ccc4c(c3)CC3C(C)(C)CCCC3(C)O4)c2O)O1 (centres undefined) | < 4.00 | 5.06 | 5.07 | 5.07 | 4.91 | 4.75
2 | CC(C)=CCC/C(C)=C\Cc1c(O)cc(O)c(C(=O)CCc2ccc(O)cc2)c1O | 6.00 | 5.15 | < 4.00 |  |  | 

Second part, led by results:

Row | pIC50 [1] | pIC50 [2] | pIC50 [6] | SMILES | pEC50 [3] | pEC50 [4] | pEC50 [5]
3 | < 4.00 | 4.67 |  | CC1(C)CCc2cc(CCC(=O)c3c(O)cc4c(c3O)CCC(C)(C)O4)ccc2O1 | 5.17 | 4.93 | 4.84
4 | 5.48 | 4.92 | < 4.00 | CC(C)=CCc1cc(CCC(=O)c2c(O)cc3c(c2O)CCC(C)(C)O3)ccc1O |  |  | 
5 | 7.52 |  | 7.40 | CC(C)C[C@H](NC(=O)[C@H]1O[C@@H]1C(=O)O)C(=O)NCCCCN=C(N)N [E-64] |  |  | 
